Measurements from ChEMBL document CHEMBL1152541, “Staurosporine tethered peptide ligands that target cAMP-dependent protein kinase (PKA): optimization and selectivity profiling” (Bioorg Med Chem, 2009).
*1 amine or outer side, *2 acyl side, *3 side chain or, on linkers, in order; H or OH if unused. Where a SMILES comes first, the peptide text is derived from it. Bridges are numbered along the chain shown (N, C = ends). [ ]: non-standard residue; d: D form. The star is where a group is joined. Staurosporine = CO[C@@H]1[C@H](N(C)*)C[C@H]2O[C@]1(C)n1c3ccccc3c3c4c(c5c6ccccc6n2c5c31)C(=O)NC4; Suc = O=C(CCC(=O)[*:2])[*:1]; Dap = NC[C@H](N)C(=O)O; βAla = NCCC(=O)O

Columns and labels:
[1] = target: Serine/threonine-protein kinase pim-3 (Homo sapiens) (UniProt Q86V86); test: Binding affinity to human PIM3 at 500 nM by cell-based competition binding assay relative to control in presence of DTT
[2] = tested on: Epidermal growth factor receptor (Homo sapiens), P00533 [L858R]; test: Binding affinity to human EGFR L858R mutant at 500 nM by cell-based competition binding assay relative to control in presence of DTT
Procedure, shortened: (§1)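 Commercial (Ambit) competitive kinase-binding panel of 90 kinases measured the binding profile. Run under reducing conditions of 7.5 mM DTT. Binding is expressed relative to control.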

[3] = target: Receptor tyrosine-protein kinase erbB-4 (Homo sapiens) (UniProt Q15303); test: Binding affinity to human ERBB4 at 500 nM by cell-based competition binding assay relative to control in presence of DTT; procedure, shortened: as §1
[4] = target: Serine/threonine-protein kinase PLK1 (Homo sapiens) (UniProt P53350); test: Binding affinity to human PLK1 at 500 nM by cell-based competition binding assay relative to control in presence of DTT
[5] = target: T1, Serine/threonine-protein kinase DCLK1 (Homo sapiens) (UniProt O15075); test: Binding affinity to human DCAMKL1 at 500 nM by cell-based competition binding assay relative to control in presence of DTT; procedure, shortened: as §1
T1 sequence (whole entry): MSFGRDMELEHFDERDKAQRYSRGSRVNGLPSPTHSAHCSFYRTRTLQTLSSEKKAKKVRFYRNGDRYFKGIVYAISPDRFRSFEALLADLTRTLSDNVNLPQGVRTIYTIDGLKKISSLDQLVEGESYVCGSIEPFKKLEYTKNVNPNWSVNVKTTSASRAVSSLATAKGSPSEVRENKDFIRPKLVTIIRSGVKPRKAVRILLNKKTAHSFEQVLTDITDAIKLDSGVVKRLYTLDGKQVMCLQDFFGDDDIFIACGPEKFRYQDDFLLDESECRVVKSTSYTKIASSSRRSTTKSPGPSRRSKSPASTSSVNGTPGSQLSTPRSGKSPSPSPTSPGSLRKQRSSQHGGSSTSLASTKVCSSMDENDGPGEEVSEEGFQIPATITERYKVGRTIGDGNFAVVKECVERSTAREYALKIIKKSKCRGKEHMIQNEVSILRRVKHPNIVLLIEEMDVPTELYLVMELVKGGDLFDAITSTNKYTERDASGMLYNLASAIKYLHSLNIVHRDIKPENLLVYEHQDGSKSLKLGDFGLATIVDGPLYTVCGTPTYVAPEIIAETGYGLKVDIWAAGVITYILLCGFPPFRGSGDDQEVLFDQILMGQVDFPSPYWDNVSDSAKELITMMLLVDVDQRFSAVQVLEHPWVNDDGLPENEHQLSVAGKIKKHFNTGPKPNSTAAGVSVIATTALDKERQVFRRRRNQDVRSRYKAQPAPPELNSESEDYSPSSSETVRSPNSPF

[6] = Ratio of compound to staurosporine binding affinity to PKA in presence of DTT
[7] = target: cAMP-dependent protein kinase catalytic subunit alpha (Homo sapiens) (UniProt P17612); test: Binding affinity to human PKACalpha at 200 nM by cell-based competition binding assay relative to control in presence of DTT
[8] = target: Serine/threonine-protein kinase 32C (Homo sapiens) (UniProt Q86UX6); test: Binding affinity to human YANK3 at 200 nM by cell-based competition binding assay relative to control in presence of DTT
[9] = target: High affinity nerve growth factor receptor (Homo sapiens) (UniProt P04629); test: Binding affinity to human TRKA at 200 nM by cell-based competition binding assay relative to control in presence of DTT
[10] = target: Tyrosine-protein kinase JAK2 (Homo sapiens) (UniProt O60674); test: Binding affinity to human JAK2 kinase domain 2 at 200 nM by cell-based competition binding assay relative to control in presence of DTT
Procedure, shortened: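 Competition binding screen (Ambit) across a panel of 90 kinases, scoring test ligand displacement of each kinase's binding relative to control. The screen ran under reducing conditions with 7.5 mM DTT.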

[11] = target: Phosphatidylinositol 4,5-bisphosphate 3-kinase catalytic subunit alpha isoform (Homo sapiens) (UniProt P42336); test: Binding affinity to human PIK3Calpha at 200 nM by cell-based competition binding assay relative to control in presence of DTT
[12] = target: Mitogen-activated protein kinase 11 (Homo sapiens) (UniProt Q15759); test: Binding affinity to human p38beta at 200 nM by cell-based competition binding assay relative to control in presence of DTT
[13] = target: Aurora kinase B (Homo sapiens) (UniProt Q96GD4); test: Binding affinity to human aurora kinase B at 200 nM by cell-based competition binding assay relative to control in presence of DTT
[14] = target: Serine/threonine-protein kinase pim-2 (Homo sapiens) (UniProt Q9P1W9); test: Binding affinity to human PIM2 at 50 nM by cell-based competition binding assay relative to control in presence of DTT
[15] = target: Platelet-derived growth factor receptor alpha (Homo sapiens) (UniProt P16234); test: Binding affinity to human PDGFRalpha at 50 nM by cell-based competition binding assay relative to control in presence of DTT
[16] = target: T2, Tyrosine-protein kinase ZAP-70 (Homo sapiens) (UniProt P43403); test: Binding affinity to human ZAP70 at 50 nM by cell-based competition binding assay relative to control in presence of DTT
T2 sequence (whole entry): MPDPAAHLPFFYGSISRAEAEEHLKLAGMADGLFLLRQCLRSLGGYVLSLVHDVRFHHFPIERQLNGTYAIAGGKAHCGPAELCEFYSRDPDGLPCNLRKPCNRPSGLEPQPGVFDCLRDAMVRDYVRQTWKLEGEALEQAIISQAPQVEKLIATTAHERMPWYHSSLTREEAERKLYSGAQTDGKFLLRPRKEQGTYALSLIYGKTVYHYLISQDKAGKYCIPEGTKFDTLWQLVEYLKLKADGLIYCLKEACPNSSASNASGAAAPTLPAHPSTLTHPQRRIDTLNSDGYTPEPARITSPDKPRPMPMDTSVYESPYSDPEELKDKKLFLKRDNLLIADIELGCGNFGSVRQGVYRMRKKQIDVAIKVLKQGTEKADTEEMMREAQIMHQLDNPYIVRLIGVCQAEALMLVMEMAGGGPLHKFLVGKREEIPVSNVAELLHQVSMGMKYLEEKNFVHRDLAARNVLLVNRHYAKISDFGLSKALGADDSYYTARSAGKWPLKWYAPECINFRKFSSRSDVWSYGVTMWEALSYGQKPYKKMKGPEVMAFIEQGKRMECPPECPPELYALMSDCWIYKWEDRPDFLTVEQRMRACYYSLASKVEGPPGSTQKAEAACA

Tyrosine-protein kinase JAK2 (Homo sapiens), sequence (O60674 whole entry, the tested form may be a part): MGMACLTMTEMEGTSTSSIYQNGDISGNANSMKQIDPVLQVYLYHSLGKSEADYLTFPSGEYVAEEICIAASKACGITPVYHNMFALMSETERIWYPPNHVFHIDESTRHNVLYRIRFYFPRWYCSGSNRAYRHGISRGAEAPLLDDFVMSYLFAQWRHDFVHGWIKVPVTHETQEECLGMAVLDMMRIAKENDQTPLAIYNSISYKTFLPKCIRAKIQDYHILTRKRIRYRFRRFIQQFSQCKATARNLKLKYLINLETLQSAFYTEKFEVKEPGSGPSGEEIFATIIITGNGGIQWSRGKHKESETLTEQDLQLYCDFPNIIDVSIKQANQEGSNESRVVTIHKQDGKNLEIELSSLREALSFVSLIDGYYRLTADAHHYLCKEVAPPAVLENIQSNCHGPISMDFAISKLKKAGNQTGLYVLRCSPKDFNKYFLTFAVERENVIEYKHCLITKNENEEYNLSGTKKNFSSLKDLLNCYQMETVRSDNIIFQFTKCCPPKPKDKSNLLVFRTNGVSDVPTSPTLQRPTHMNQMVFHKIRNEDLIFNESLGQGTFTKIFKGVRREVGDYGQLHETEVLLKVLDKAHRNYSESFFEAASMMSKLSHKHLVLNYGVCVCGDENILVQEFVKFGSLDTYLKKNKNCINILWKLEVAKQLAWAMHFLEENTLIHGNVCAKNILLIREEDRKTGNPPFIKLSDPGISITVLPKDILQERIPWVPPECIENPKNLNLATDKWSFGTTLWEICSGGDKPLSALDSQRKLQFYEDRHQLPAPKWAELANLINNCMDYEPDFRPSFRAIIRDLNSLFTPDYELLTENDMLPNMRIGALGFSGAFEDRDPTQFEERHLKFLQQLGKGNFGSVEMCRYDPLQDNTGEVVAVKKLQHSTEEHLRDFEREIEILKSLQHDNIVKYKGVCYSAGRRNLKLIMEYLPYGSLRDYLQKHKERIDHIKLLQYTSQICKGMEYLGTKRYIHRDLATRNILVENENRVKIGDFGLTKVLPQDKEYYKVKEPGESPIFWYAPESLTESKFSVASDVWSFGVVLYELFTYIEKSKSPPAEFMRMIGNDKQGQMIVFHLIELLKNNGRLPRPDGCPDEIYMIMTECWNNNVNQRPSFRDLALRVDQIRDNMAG
High affinity nerve growth factor receptor (Homo sapiens), sequence (P04629 33-796 limits assumed): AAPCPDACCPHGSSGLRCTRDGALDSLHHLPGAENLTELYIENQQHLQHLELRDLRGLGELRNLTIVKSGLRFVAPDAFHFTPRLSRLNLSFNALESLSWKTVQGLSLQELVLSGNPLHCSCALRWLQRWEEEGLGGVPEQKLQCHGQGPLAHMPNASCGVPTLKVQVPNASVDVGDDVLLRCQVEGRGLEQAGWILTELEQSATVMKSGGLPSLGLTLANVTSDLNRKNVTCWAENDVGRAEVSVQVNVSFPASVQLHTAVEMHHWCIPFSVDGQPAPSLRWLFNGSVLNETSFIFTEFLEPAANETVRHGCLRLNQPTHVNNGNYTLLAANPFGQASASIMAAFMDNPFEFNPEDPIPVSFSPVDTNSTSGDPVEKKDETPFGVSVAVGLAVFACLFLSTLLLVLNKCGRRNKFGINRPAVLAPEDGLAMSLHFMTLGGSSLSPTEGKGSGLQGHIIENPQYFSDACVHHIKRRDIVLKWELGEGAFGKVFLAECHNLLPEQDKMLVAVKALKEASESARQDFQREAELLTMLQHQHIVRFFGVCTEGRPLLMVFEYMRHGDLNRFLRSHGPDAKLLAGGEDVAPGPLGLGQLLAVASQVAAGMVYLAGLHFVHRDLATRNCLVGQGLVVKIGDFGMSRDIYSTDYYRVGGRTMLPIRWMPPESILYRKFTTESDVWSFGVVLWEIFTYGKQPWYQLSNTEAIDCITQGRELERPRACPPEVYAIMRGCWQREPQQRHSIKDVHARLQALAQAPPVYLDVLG
Serine/threonine-protein kinase 32C (Homo sapiens), sequence (Q86UX6 whole entry): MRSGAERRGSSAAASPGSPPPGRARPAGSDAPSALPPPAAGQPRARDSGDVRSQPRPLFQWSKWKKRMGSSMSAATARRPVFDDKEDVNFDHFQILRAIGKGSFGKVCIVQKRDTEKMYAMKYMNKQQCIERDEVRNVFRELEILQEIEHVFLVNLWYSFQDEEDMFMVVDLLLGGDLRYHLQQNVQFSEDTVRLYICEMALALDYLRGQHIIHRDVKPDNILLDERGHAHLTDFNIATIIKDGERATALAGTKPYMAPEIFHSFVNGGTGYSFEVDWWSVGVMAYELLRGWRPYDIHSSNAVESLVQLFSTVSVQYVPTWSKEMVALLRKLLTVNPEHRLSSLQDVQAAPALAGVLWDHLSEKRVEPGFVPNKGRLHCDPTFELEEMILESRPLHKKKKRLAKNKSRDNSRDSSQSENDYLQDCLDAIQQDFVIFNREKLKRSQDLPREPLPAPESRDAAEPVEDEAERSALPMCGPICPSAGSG
Serine/threonine-protein kinase pim-2 (Homo sapiens), sequence (Q9P1W9 whole entry, looked up): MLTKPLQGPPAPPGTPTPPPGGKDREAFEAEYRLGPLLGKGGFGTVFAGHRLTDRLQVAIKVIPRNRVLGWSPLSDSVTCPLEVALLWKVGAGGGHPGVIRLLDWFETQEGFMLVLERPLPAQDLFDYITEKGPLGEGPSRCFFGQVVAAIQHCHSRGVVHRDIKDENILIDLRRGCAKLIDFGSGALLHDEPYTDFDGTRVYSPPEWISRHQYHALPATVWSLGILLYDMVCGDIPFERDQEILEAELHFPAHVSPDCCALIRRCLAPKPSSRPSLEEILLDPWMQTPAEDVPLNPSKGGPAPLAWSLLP
Phosphatidylinositol 4,5-bisphosphate 3-kinase catalytic subunit alpha isoform (Homo sapiens), sequence (P42336 whole entry, canonical isoform): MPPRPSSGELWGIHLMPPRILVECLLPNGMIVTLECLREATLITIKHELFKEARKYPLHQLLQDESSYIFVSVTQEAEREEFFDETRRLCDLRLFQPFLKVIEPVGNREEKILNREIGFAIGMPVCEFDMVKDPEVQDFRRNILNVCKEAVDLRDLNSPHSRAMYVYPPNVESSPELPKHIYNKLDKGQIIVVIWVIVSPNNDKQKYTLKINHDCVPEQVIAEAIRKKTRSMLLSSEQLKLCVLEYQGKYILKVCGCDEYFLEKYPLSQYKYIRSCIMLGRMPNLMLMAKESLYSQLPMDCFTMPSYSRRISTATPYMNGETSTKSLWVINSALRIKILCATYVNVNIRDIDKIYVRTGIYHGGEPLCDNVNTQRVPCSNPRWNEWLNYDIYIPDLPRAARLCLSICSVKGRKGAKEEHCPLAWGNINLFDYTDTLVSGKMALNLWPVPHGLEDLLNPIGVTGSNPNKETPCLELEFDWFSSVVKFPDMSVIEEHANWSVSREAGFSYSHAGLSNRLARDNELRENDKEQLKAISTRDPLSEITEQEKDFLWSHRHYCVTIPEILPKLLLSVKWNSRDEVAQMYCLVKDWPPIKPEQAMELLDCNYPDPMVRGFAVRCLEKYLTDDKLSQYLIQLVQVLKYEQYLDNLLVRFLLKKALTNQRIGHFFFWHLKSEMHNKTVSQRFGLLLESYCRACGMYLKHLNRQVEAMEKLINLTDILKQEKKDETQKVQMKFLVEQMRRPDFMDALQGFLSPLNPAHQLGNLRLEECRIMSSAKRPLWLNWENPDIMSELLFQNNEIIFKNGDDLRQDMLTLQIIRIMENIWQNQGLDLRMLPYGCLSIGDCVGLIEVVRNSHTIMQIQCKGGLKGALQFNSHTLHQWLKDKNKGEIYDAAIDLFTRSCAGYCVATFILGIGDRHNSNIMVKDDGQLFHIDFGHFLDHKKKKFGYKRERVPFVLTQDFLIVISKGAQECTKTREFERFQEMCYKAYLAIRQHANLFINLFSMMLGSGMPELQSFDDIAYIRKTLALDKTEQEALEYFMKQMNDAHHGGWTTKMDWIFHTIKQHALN
Mitogen-activated protein kinase 11 (Homo sapiens), sequence (Q15759 whole entry): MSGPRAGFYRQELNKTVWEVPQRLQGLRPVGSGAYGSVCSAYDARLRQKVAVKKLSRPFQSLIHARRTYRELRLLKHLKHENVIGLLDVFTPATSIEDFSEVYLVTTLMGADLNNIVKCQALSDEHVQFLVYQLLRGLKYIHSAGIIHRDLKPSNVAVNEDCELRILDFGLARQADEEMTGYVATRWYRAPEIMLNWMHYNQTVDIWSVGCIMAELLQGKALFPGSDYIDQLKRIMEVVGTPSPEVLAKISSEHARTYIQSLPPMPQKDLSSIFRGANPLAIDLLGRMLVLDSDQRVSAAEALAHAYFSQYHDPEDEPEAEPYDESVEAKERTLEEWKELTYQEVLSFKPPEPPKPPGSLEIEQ
Aurora kinase B (Homo sapiens), sequence (Q96GD4 whole entry): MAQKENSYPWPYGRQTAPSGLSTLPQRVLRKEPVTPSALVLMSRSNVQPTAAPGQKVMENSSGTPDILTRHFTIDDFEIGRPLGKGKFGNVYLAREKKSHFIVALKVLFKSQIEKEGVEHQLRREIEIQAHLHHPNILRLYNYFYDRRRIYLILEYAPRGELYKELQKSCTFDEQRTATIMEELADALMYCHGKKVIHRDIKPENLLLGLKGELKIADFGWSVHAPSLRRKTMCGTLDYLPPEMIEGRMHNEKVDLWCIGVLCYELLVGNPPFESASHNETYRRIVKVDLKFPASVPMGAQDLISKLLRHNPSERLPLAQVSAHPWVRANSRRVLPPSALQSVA

SMILES: CO[C@@H]1[C@H](N(C)C(=O)CCC(=O)NCCC(=O)NCCC(=O)NCCC(N)=O)C[C@H]2O[C@]1(C)n1c3ccccc3c3c4c(c5c6ccccc6n2c5c31)C(=O)NC4
- Activity [1]: 10%
- Activity [2]: 53%
- Activity [3]: 70%
- Activity [4]: 85%
- Activity [5]: 100%
- Selectivity ratio [6]: 14

SMILES: CO[C@@H]1[C@H](N(C)C(=O)CCC(=O)NCCC(=O)NCCC(=O)NCCC(=O)NCCC(=O)NCCC(=O)NCCC(=O)NCCC(=O)N[C@H]2CSSC[C@@H](C(=O)NCC(N)=O)NC(=O)CNC(=O)[C@H](Cc3ccccc3)NC(=O)[C@H](C(C)C)NC(=O)[C@H](CCCNC(=N)N)NC(=O)[C@H](Cc3ccccc3)NC(=O)[C@H](C(C)C)NC2=O)C[C@H]2O[C@]1(C)n1c3ccccc3c3c4c(c5c6ccccc6n2c5c31)C(=O)NC4 ({Staurosporine-Suc-βAla-βAla-βAla-βAla-βAla-βAla-βAla}-CVFRVFGCG-NH2; disulfide 1-8)
- Activity [7]: 19%
- Activity [8]: 100%
- Activity [9]: 57%
- Activity [10]: 4%
- Activity [11]: 89%
- Activity [12]: 100%
- Activity [13]: 5.8%

SMILES: CO[C@@H]1[C@H](N(C)C(=O)CCC(=O)NCCC(=O)NCCC(=O)NCCC(=O)NCCC(=O)NCCC(=O)NCCC(=O)NCCC(=O)N[C@H]2CNC(=O)C[C@@H](C(N)=O)NC(=O)CNC(=O)[C@H](Cc3ccccc3)NC(=O)[C@H](C(C)C)NC(=O)[C@H](CCCNC(=N)N)NC(=O)[C@H](Cc3ccccc3)NC(=O)[C@H](C(C)C)NC2=O)C[C@H]2O[C@]1(C)n1c3ccccc3c3c4c(c5c6ccccc6n2c5c31)C(=O)NC4 ({Staurosporine-Suc-βAla-βAla-βAla-βAla-βAla-βAla-βAla}-[Dap]VFRVFGD-NH2; lactam 1-8)
- Activity [14]: 100%
- Activity [15]: 100%
- Activity [16]: 57%
